Active and inactive are the calls of the source. No cut-off for these calls is given here.
How the values were obtained:
[1] = Selectivity ratio of IC50 for human Jurkat cells to IC50 for human PHA-stimulated PBL cells; format: ADME, cell-based; details: Jurkat cells and PHA-stimulated PBL cells, read-out: Ratio IC50
[2] = system: HeLa; test: Induction of apoptosis in human HeLa cells assessed as reduction of Xiap expression at 10 nM after 24 hrs by Western Blot analysis; format: functional, cell-based
Method in brief: (§1)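 HeLa cells exposed to 10 or 100 nM for 24 or 48 h, washed in ice-cold PBS, lysed on ice 30 min, spun at 15000g at 4 °C. 20 μg protein run on 7.5–15% SDS–PAGE, blotted to PVDF, blocked overnight at 4 °C. Primary antibodies 2 h at room temperature, peroxidase secondary 60 min, ECL detection, β-actin reprobe as loading control.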

[3] = system: HT-29; test: Cell cycle arrest in human HT-29 cells assessed as accumulation at G2/M phase at >20 nM after 24 hrs by propidium iodide staining-based flow cytometry; format: functional
Method in brief: (§2)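 Jurkat, HT-29 and HeLa cells in exponential growth (5 × 10^5 cells) treated 24 h at a range of concentrations. Fixed in ice-cold 70% ethanol, lysed with buffer containing RNase A and 0.1% Triton X-100, stained with propidium iodide. DNA content read by flow cytometry and the percentage of cells per cycle phase derived from DNA histograms.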

[4] = system: HeLa; test: Induction of apoptosis in human HeLa cells assessed as Bcl-XL phosphorylation at 10 to 100 nM after 24 to 48 hrs by Western Blot analysis; format: functional, cell-based; method in brief: as §1
[5] = system: HeLa; test: Induction of apoptosis in human HeLa cells assessed as ROS production at 10 to 100 nM after 24 to 48 hrs by H2-DCFDA staining-based flow cytometry relative to control; format: functional, cell-based
Method in brief: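 HeLa cells treated 24 or 48 h, then stained with H2-DCFDA or hydroethidine. ROS read by flow cytometry against untreated control. Mean ± SEM of three independent experiments.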

[6] = system: MCF7; test: Ratio of Combretastatin A-4 IC50 to compound IC50 for human MCF7 cells; format: functional
[7] = system: CCRF-CEM; test: Cytotoxicity against human CEM cells after 72 hrs by MTT assay; format: functional, cell-based
Method in brief: (§3)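 MTT viability test: 8 × 10^3 cells per well settled 18 h at 37 °C, 5% CO2, then given fresh medium with compound (from 10 mM DMSO stocks, final DMSO ≤0.25%) for 72 h. […] CEMVbl-100 is a vinblastine-selected P-gp line; LoVoDoxo is grown in Ham's F12 with 0.1 μg/mL doxorubicin. Resistance index = resistant IC50/parental IC50.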

[8] = system: HT-29; test: Cell cycle arrest in human HT-29 cells assessed as accumulation at G2/M phase after 24 hrs by propidium iodide staining-based flow cytometry; format: functional; method in brief: as §2
[9] = system: HeLa; test: Cytotoxicity against human HeLa cells after 72 hrs by MTT assay; format: functional, cell-based
[10] = system: HeLa; test: Induction of apoptosis in human HeLa cells assessed as mitochondrial membrane depolarization after 24 to 48 hrs by JC-1 staining; format: functional, cell-based
Method in brief: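 HeLa cells treated 24 or 48 h, then stained with the potentiometric dye JC-1. Proportion of cells with depolarised mitochondria read by flow cytometry. Mean ± SEM of three independent experiments.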

[11] = system: A549; test: Resistance index, ratio of IC50 for human A549-T12 cells to IC50 for human A549 cells; format: functional
Method in brief: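 Mean ± SE of at least three independent experiments. Resistance ratio = IC50 in resistant line/IC50 in nonresistant line.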

[12] = Cytotoxicity against human LoVo/DX cells after 72 hrs by MTT assay; format: functional, cell-based; method in brief: as §3
[13] = system: Jurkat; test: Cell cycle arrest in human Jurkat cells assessed as accumulation at G2/M phase at >20 nM after 24 hrs by propidium iodide staining-based flow cytometry; format: functional; method in brief: as §2
[14] = Selectivity ratio of IC50 for human CEM cells to IC50 for human PHA-stimulated PBL cells; format: ADME, cell-based; details: CEM cells and PHA-stimulated PBL cells, read-out: Ratio IC50
[15] = Cytotoxicity against human CEM/VBL100 cells after 72 hrs by MTT assay; format: functional, cell-based; details: CEM/VBL100, 72 h; method in brief: as §3
[16] = system: HeLa; test: Induction of apoptosis in human HeLa cells assessed as phosphorylated Mcl-1 at 10 nM after 48 hrs by Western Blot analysis; format: functional, cell-based; method in brief: as §1
[17] = Cytotoxicity against human SEM cells after 72 hrs by MTT assay; format: functional, cell-based
Method in brief: (§4)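 Cells plated at 8 × 10^3 per well, 18 h at 37 °C, 5% CO2, then fresh medium with graded compound concentrations (DMSO ≤0.25%) for 72 h. Jurkat, SEM, HL-60 grown in RPMI-1640; A549, HeLa, HT-29, MCF-7 in DMEM; 10% FBS with penicillin/streptomycin. MTT viability read-out; IC50 vs 0.25% DMSO controls; mean ± SE of at least three independent experiments.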

[18] = system: Jurkat; test: Cytotoxicity against human Jurkat cells after 72 hrs by MTT assay; format: functional, cell-based; method in brief: as §4
[19] = system: HeLa; test: Cell cycle arrest in human HeLa cells assessed as accumulation at G2/M phase after 24 hrs by propidium iodide staining-based flow cytometry; format: functional; method in brief: as §2
[20] = system: HeLa; test: Induction of apoptosis in human HeLa cells assessed as Mcl-1 phosphorylation at 10 to 100 nM after 24 hrs by Western Blot analysis; format: functional, cell-based; method in brief: as §1
[21] = Inhibition of bovine brain tubulin polymerization after 20 mins by turbidimetric analysis; parameters: species or system Bos taurus
Method in brief: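 Bovine brain tubulin (10 μM) preincubated with varying compound concentrations in glutamate buffer at 30 °C, chilled to 0 °C, 0.4 mM GTP added, then warmed to 30 °C in a recording spectrophotometer.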

[22] = system: HeLa; test: Cell cycle arrest in human HeLa cells assessed as variation in cyclin B expression at 10 to 100 nM after 24 to 48 hrs by Western Blot analysis; format: functional, cell-based; method in brief: as §1
[23] = system: HeLa; test: Induction of apoptosis in human HeLa cells assessed as survivin phosphorylation on Thr32 after 24 to 48 hrs by Western Blot analysis; format: functional, cell-based; method in brief: as §1
[24] = Antitumor activity against mouse BNL 1ME A.7R.1 cells xenografted in Balb/c mouse assessed as reduction in tumor growth at 5 mg/kg, ip QD for 7 days; format: functional; parameters: scale not given: the % may be the effect or the level left; details: route intraperitoneal
Method in brief: (§5)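 Male Balb/c mice, 8 weeks old, given 10^7 syngeneic BNL 1ME A.7R.1 hepatoma cells subcutaneously in the dorsal region in 200 μL PBS. Randomised to groups of five. Dosed intraperitoneally once daily for 7 days at 5 mg/kg in 0.9% NaCl with 5% PEG 400 and 0.5% Tween 80, against vehicle and CA-4P. Tumours measured daily by caliper, V = AB2/2; body weight recorded. Mean ± SEM.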

[25] = system: HT-29; test: Cell cycle arrest in human HT-29 cells assessed as accumulation at G2/M phase at 20 nM after 24 hrs by propidium iodide staining-based flow cytometry; format: functional; method in brief: as §2
[26] = system: Mus musculus; test: Toxicity in Balb/c mouse xenografted with mouse BNL 1ME A.7R.1 cells assessed as decrease in body weight at 5 mg/kg, ip; format: organism-based; parameters: dose 5 mg/kg, route intraperitoneal; details: in vivo; method in brief: as §5

In the case of `COC(=O)c1sc2cc(OC)ccc2c1Nc1cc(OC)c(OC)c(OC)c1`, the selectivity ratio [1] is reported as 2000, the Activity [2] is reported as “Active” and the Activity [3] is reported as over 80%. The Activity [4] was “Active”, the Activity [5] was “Active” and the “Ratio IC50” value [6] was 2. The IC50 [7] was 3.2 nM, the Activity [8] was “Dose-dependent effect” and the IC50 [9] was 0.28 nM. The Activity [10] was “Dose-dependent effect”, the “Ratio IC50” value [11] was 1.5 and the IC50 [12] was 0.4 nM. It also gave an Activity [13] of over 80%, a selectivity ratio [14] of 2000 and an IC50 [15] of 1.3 nM. The Activity [16] was “inactive”, the IC50 [17] was 10.3 nM and the IC50 [18] was 1.7 nM. The Activity [19] was “Dose-dependent effect”, the Activity [20] was “Active” and the IC50 [21] was 880 nM. The Activity [22] was “inactive”, the Activity [23] was “Active” and the Activity [24] was 68.5%. The Activity [25] was “Active” and the Activity [26] was “Toxic”.
